For data set [1], the target named is T1, Alpha-1B adrenergic receptor (Homo sapiens, UniProt P35368).
T1 sequence (P35368 whole entry): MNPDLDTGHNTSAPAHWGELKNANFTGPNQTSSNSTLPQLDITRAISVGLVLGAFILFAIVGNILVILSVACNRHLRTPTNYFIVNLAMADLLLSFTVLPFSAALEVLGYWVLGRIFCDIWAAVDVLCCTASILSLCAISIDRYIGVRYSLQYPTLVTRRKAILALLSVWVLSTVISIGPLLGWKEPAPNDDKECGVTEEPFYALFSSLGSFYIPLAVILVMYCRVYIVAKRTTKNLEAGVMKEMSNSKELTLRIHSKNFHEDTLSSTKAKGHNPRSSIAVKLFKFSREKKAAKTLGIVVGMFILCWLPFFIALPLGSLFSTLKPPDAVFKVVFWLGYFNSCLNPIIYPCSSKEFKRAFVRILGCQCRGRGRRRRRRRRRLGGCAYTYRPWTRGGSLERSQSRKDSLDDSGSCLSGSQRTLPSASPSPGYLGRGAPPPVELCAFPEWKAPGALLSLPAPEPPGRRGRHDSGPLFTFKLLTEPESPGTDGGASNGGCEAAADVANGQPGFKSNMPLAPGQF
Nature of the data set: Binding affinity against Alpha-1B adrenergic receptor (recombinant human receptor) using [3H]prazosin.

Data set [2] in a line: Selectivity against alpha-1a receptor over alpha-2a,b,c adrenoceptors. A digest of the protocol:
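Binding affinities (Ki, nM) measured at recombinant human α1a and α2a, α2b and α2c adrenoceptors; fold selectivity expressed as the ratio of α2 subtype Ki to α1a Ki.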

The target of data set [3] is T2, Alpha-1A adrenergic receptor (Homo sapiens, UniProt P35348).
T2 sequence (P35348 whole entry): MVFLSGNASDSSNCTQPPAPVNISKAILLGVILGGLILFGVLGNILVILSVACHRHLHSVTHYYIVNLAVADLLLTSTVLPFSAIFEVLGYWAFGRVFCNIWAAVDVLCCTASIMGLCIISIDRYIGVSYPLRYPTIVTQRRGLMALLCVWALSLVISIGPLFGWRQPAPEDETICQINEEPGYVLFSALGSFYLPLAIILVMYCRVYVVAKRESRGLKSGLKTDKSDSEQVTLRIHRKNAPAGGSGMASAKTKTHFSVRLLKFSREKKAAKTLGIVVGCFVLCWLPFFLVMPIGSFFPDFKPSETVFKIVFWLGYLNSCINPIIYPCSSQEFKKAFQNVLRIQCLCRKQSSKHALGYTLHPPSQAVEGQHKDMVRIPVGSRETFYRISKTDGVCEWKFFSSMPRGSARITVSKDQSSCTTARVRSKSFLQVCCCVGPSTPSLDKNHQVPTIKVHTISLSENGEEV
Nature of the data set: Binding affinity against Alpha-1A adrenergic receptor (recombinant human receptor) using [3H]prazosin.

Data set [4] addresses T3, Alpha-1D adrenergic receptor (Homo sapiens, UniProt P25100).
T3 sequence (P25100 whole entry): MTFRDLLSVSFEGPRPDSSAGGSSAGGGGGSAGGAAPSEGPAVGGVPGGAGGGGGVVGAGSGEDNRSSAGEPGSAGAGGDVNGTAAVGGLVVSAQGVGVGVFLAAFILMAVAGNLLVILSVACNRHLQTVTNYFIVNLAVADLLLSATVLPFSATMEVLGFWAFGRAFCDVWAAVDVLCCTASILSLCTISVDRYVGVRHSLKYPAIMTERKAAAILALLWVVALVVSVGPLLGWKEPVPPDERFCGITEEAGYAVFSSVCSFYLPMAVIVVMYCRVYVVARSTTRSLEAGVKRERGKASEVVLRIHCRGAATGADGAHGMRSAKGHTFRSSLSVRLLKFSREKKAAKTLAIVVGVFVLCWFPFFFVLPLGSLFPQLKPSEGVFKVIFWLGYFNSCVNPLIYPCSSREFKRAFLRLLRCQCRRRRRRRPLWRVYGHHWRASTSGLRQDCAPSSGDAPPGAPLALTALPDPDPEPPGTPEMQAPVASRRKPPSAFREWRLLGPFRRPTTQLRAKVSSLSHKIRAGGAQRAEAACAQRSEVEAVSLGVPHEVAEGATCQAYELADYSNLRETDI
Kind of data set: Binding affinity against Alpha-1D adrenergic receptor (recombinant human receptor) using [3H]-prazosin.

For data set [5], the system named is Rattus norvegicus. Kind of data set: Area under curve at an iv dose of 1 mg/kg in rat. Format: ADME, organism-based. More on the design: dose 1 mg/kg, route intravenous. As to conditions: in vivo. A digest of the protocol: (§1)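 Each compound dosed once intravenously at 1 mg/kg and orally at 3 mg/kg. Exposure read as plasma area under the concentration-time curve, reported in µmol min/L.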

Data set [6] deals with Canis familiaris. Nature of the data set: Area under curve at an iv dose of 1 mg/kg in dog. It counts as ADME, organism-based, Canis lupus familiaris. More on the design: dose 1 mg/kg, route intravenous. As to conditions: in vivo. A digest of the protocol:
as §1

In data set [7] the test system is Rattus norvegicus. Nature of the data set: Area under curve at a peroral dose of 3 mg/kg in rat. It counts as ADME, organism-based. Details: dose 3 mg/kg, route oral. Conditions: in vivo, po. A digest of the protocol:
as §1

The species named for data set [8] is Rattus norvegicus. Nature of the data set: Antagonistic activity inhibiting phenylephrine induced contractions in isolated rat prostate. Format: functional, Prostate gland.
Data set [9] in a line: Bioavailability in rat. It counts as ADME, organism-based. As to conditions: in vivo.
Data set [10] in a line: Plasma half life in rat. Format: ADME, organism-based.
Data set [11] concerns Canis familiaris. Kind of data set: Area under curve at a peroral dose of 3 mg/kg in dog. Format: ADME, organism-based, Canis lupus familiaris. Details: dose 3 mg/kg, route oral. Conditions: in vivo, po. A digest of the protocol:
as §1

Data set [12] in a line: Bioavailability in dog(iv: 1 mg/kg). Format: ADME, organism-based, Canis lupus familiaris. As to conditions: in vivo.
Data set [13] is described as follows: Plasma half life in dog. It counts as ADME, organism-based, Canis lupus familiaris.
A short description of data set [14]: Bioavailability in dog. As to conditions: in vivo. Format: ADME, organism-based, Canis lupus familiaris.
Data set [15] in a line: Selectivity for alpha-1a receptor against rat L-type calcium channel by [3H]nitrendipine binding.

Each structure is given as a SMILES string. “And” between values parts separate entries of the source, which are not always exact repeats. Equal values may be shown once. Bounds are passed on as bounds.

One may read the Ki as the equilibrium dissociation constant of an inhibitor or competing ligand from its target. A word on the Kb: it is the affinity of an antagonist, worked out from how it opposes an agonist. Low values mean a more potent antagonist, high ones a less potent antagonist. By bioavailability is commonly meant the share of a dose that reaches the circulation, judged against a reference dose that is usually intravenous. What is called half-life is how long it takes for the measured level to halve. Higher therefore signals slow loss.

Regarding `COC(=O)C1=C(C)N=C(C)N(CCCCCN2CCC(C(=O)OC)(c3ccccc3)CC2)C1c1ccc(F)cc1F` (configuration not stated), the Ki in data set [1] stood at 160 nM; in [3], 0.5 nM; in data set [4], 700 nM. The Fold selective in data set [2] was more than 1000.
The corresponding values for `COC(=O)C1=C(C)N=C(C)N(CCC[C@H](C)CN2CCC(C#N)(c3ccccc3)CC2)C1c1ccc(F)c(F)c1` (some centres not stated) are 480 nM, 1.2 nM, 1100 nM and more than 120.
As for `COC(=O)C1=C(C)N=C(C)N(CCC[C@@H](C)CN2CCN(c3ccccc3C(N)=O)CC2)C1c1ccc(F)c(F)c1` (single isomer, unassigned; (+)), the Ki was 1500 nM in [1], 20 nM in [3] and 1700 nM in [4]. Moreover, in [2], the Fold selective was less than 10.
For `COC(=O)C1=C(C)N=C(C)N(CCC[C@H](C)CN2CCC(C(=O)OC)(c3ccccc3)CC2)C1c1ccc(F)c(F)c1` (single isomer, unassigned; (+)), the figures for the inhibitory constant (Ki) in [1], in data set [3] and in [4] were 430 nM, 1.6 nM and 910 nM, respectively. For the same molecule, the Fold selective in [2] is less than 50.
The corresponding values for `COC(=O)C1=C(C)N=C(C)N(CCC[C@H](C)CN2CCN(c3ccccc3C(N)=O)CC2)C1c1ccc(F)c(F)c1` (some centres not stated) are 810 nM, 3.5 nM, 1700 nM and less than 100.
On to `COC(=O)C1=C(C)N=C(C)N(CCCCCN2CCC(c3ccc(C)cc3)(c3ccccc3C)CC2)C1c1ccc(F)c(F)c1` (configuration not stated), for which the AUC in the data set with Rattus norvegicus [5] was found to be 35 uM min l-1; with Canis familiaris [6], 11 uM min l-1; with Rattus norvegicus [7], 21 uM min l-1; in the data set with Canis familiaris [11], 8 uM min l-1. Also, the values for the Ki in data set [1], in data set [3] and in [4] were 250 nM, 0.1 nM and 440 nM, respectively. The same molecule yielded a Kb in the data set filed under Rattus norvegicus [8] of 27 nM. Besides, the values for the bioavailability in data set [9] and in data set [12] were 17% and 8%, respectively. The half-life in [10] is 4.7 h; in data set [13] it was 0.5 h.
In the case of `COC(=O)C1=C(C)N=C(C)N(CCCCCN2CCC(C#N)(c3ccccc3)CC2)C1c1ccc(F)c(F)c1` (configuration not stated), the Ki in [1] amounted to 490 nM; in data set [3], 1 nM; in [4], 1100 nM. The same molecule showed a Fold selective in data set [2] of more than 300.
For `COC(=O)C1(c2ccccc2)CCN(CCCCCN2C(C)=NC(C)=C(C(N)=O)C2c2ccc(F)cc2F)CC1` (configuration not stated), the Ki in data set [1] worked out at 410 nM; in data set [3], 4.2 nM; in data set [4], 690 nM. For the same molecule, the Fold selective in data set [2] is less than 10.
As for `COC(=O)C1=C(C)N=C(C)N(CCCCCN2CCC(c3ccccc3)CC2)C1c1ccc(F)c(F)c1` (configuration not stated), the Ki stood at 93 nM in data set [1], 0.4 nM in [3] and 220 nM in data set [4]. In addition, the Fold selective in data set [2] is more than 300.
For `COC(=O)C1=C(C)N=C(C)N(CCCCCN2CCC(c3ccccc3OC)CC2)C1c1ccc(F)c(F)c1` (configuration not stated) the same measures were 140 nM, 0.3 nM, 120 nM and more than 100.
Consider `COC(=O)C1=C(C)N=C(C)N(Cc2cccc(CN3CCC(C(=O)OC)(c4ccccc4)CC3)c2)C1c1ccc(F)c(F)c1` (configuration not stated), for which the Ki was determined as 320 nM in data set [1], 6.8 nM in data set [3] and 570 nM in [4]. Moreover, in data set [2], the Fold selective was more than 130.
In the case of `COC(=O)C1=C(C)N=C(C)N(CCCCCN2CCN(c3ccccc3C(N)=O)CC2)C1c1ccc(F)c(F)c1` (configuration not stated), the results for the AUC in the data set with Rattus norvegicus [5] and with Rattus norvegicus [7] were 5 uM min l-1 and 4 uM min l-1, respectively. Besides, the Ki in data set [1] stood at 240 nM; in data set [3], 0.6 nM; in data set [4], 580 nM. This molecule also displayed a Kb in the data set listed under Rattus norvegicus [8] of 7 nM. The bioavailability in [9] is 21%; in data set [14] it was less than 10%. The figures for the half-life in data set [10] and in [13] were 2.1 h and 4 h, respectively.
Take `COC(=O)C1=C(C)N=C(C)N(CCCCCN2CCN(c3ccccc3C(=O)OC)CC2)C1c1ccc(F)c(F)c1` (configuration not stated): the Ki in data set [1] came to 34 nM; in [3], 0.5 nM; in [4] it was 79 nM. In [2], this molecule gave a Fold selective of more than 100.
The corresponding values for `CNC(=O)C1=C(C)N=C(C)N(CCCCCN2CCC(C(=O)OC)(c3ccccc3)CC2)C1c1ccc(F)cc1F` (configuration not stated) are 870 nM, 14 nM, 1900 nM and less than 80.
For `COCC1=NC(C)=C(C(=O)OC)C(c2ccc(F)c(F)c2)N1CCCCCN1CCC(C#N)(c2ccccc2)CC1` (configuration not stated) the same measures were 310 nM, 0.4 nM, 480 nM and more than 700.
On to `COC(=O)C1=C(C)N=C(C)N(CCCCCN2CCC(c3ccccc3C(F)(F)F)CC2)C1c1ccc(F)c(F)c1` (configuration not stated), for which the Selectivity in [15] is less than 100. The values for the Ki in data set [1], in data set [3] and in [4] were 500 nM, 1.1 nM and 1100 nM, respectively.
For the molecule `COC(=O)C1=C(C)N=C(C)N(CCCCCN2CCC(C(=O)OC)(c3ccccc3)CC2)C1c1ccc(F)c(F)c1` (configuration not stated), the Ki in [1] was 700 nM and 190 nM; in data set [4], 550 nM and 180 nM.
For `COC(=O)C1=C(C)N=C(C)N(CCC[C@@H](C)CN2CCC(C#N)(c3ccccc3)CC2)C1c1ccc(F)c(F)c1` (some centres not stated), the Ki worked out at 1700 nM in data set [1], 22 nM in data set [3] and 1600 nM in data set [4]. Besides, the Fold selective in data set [2] was less than 10.
For `COCC1=C(C(=O)OC)C(c2ccc(F)c(F)c2)N(CCCCCN2CCC(C#N)(c3ccccc3)CC2)C(C)=N1` (configuration not stated) the same measures were 400 nM, 0.4 nM, 680 nM and more than 4000.
For `COC(=O)C1=C(C)N=C(C)N(CCCCCN2CCN(c3ccccc3OC)CC2)C1c1ccc(F)c(F)c1` (configuration not stated) the same measures were 67 nM, 0.4 nM, 65 nM and less than 100.
`COC(=O)C1=C(C)N=C(C)N(CCCCN2CCC(C(=O)OC)(c3ccccc3)CC2)C1c1ccc(F)c(F)c1` (configuration not stated): the Ki is 440 nM in data set [1], 3.6 nM in [3] and 610 nM in [4]. For the same molecule, in data set [2], the Fold selective is less than 80.
Turning to `COC(=O)C1=C(C)NC(=O)N(CCCCCN2CCC(C(=O)OC)(c3ccccc3)CC2)C1c1ccc(F)c(F)c1` (configuration not stated), the Fold selective in data set [2] is more than 1000.

For the origin of these results see ChEMBL document CHEMBL1132111, “Design and synthesis of novel alpha(1)(a) adrenoceptor-selective antagonists. 4. Structure-activity relationship in the dihydropyrimidine series” (J Med Chem, 1999).
